Reference: ChEMBL document CHEMBL1157524, “Synthesis and SAR of a mGluR5 allosteric partial antagonist lead: unexpected modulation of pharmacology with slight structural modifications to a 5-(phenylethynyl)pyrimidine scaffold” (Bioorg Med Chem Lett, 2008)

How the values were obtained:
[1] = target: T1, Metabotropic glutamate receptor 5 (Rattus norvegicus, UniProt P31424); assay: (§1) Antagonist activity at rat mGluR5 expressed in HEK293A cells assessed as inhibition of glutamate-induced calcium fluorescence; assay type: functional, cell-based, HEK293-A
[2] = target: Metabotropic glutamate receptor 5 (Rattus norvegicus) (UniProt P31424); assay: as §1; assay type: functional, cell-based; set-up: concentration or dose not given beside the values; settings: HEK293-A
[3] = target: T1, Metabotropic glutamate receptor 5; assay: Displacement of [3H]methoxy-PEPy from rat mGluR5 expressed in HEK293A cells; assay type: cell-based, HEK293-A
Summary of the method: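 Membranes from HEK293A cells with rat mGluR5 were incubated with 2 nM (final) [³H]methoxy-PEPy in 50 mM Tris, 0.9% NaCl, pH 7.4. Incubation was 60 min at room temperature with shaking. Bound ligand was separated by GF/B filtration with four buffer washes and counted by scintillation. MPEP defined nonspecific binding. Triplicate on three days.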

[4] = target: T1, Metabotropic glutamate receptor 5; assay: Activity at rat mGluR5 expressed in HEK293A cells; assay type: cell-based, HEK293-A
[5] = target: Metabotropic glutamate receptor 5 (Rattus norvegicus) (UniProt P31424); assay: Induction of rat mGluR5 activation expressed in HEK293A cells assessed as maximal response in presence of glutamate; assay type: cell-based; settings: HEK293-A
Summary of the method: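 Potentiator mode in rat mGluR5 HEK293A cells loaded with Fluo4-AM (4.0 µM, 45 min, 37 °C) in HBSS/20 mM Hepes/2.5 mM probenecid, pH 7.4. Compound added at 19 s, then submaximal glutamate (150–165 nM) at 109 s. Calcium fluorescence read and compared with maximal glutamate response. Vehicle 0.3% DMSO. Triplicate on three days.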

T1 sequence (P31424 whole entry): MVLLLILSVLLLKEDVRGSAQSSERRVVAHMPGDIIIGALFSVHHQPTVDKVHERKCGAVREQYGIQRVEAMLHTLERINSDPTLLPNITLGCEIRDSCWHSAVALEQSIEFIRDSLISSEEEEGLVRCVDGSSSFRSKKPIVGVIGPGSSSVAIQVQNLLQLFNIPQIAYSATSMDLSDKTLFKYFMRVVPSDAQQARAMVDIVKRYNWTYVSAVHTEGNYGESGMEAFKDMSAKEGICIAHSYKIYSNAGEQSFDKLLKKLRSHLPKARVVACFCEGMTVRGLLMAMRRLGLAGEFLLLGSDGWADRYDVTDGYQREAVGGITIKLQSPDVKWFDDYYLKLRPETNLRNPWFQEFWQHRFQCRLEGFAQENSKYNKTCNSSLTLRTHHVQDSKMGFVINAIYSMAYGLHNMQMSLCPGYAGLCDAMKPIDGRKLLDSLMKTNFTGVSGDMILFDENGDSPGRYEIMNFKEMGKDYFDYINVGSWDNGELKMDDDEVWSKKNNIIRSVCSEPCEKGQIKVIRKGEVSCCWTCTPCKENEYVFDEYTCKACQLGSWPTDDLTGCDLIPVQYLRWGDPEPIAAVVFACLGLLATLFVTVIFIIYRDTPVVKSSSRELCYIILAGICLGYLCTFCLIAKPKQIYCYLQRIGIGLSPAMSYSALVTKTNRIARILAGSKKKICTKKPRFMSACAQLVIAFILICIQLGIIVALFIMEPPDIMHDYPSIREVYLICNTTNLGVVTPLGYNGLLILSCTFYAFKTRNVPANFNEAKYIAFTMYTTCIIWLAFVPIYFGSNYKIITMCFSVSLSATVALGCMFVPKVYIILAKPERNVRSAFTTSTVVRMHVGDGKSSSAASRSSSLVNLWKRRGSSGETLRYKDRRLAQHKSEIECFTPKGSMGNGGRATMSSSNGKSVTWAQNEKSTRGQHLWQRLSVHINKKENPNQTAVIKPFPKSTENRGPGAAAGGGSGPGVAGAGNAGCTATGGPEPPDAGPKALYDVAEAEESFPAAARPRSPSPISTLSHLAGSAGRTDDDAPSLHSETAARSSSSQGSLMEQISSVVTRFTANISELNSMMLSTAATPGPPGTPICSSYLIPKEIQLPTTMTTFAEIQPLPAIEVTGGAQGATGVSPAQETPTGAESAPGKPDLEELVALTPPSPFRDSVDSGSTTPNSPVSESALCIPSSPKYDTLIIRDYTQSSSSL
Sequence of Metabotropic glutamate receptor 5 (Rattus norvegicus) (P31424 21-1203 limits assumed): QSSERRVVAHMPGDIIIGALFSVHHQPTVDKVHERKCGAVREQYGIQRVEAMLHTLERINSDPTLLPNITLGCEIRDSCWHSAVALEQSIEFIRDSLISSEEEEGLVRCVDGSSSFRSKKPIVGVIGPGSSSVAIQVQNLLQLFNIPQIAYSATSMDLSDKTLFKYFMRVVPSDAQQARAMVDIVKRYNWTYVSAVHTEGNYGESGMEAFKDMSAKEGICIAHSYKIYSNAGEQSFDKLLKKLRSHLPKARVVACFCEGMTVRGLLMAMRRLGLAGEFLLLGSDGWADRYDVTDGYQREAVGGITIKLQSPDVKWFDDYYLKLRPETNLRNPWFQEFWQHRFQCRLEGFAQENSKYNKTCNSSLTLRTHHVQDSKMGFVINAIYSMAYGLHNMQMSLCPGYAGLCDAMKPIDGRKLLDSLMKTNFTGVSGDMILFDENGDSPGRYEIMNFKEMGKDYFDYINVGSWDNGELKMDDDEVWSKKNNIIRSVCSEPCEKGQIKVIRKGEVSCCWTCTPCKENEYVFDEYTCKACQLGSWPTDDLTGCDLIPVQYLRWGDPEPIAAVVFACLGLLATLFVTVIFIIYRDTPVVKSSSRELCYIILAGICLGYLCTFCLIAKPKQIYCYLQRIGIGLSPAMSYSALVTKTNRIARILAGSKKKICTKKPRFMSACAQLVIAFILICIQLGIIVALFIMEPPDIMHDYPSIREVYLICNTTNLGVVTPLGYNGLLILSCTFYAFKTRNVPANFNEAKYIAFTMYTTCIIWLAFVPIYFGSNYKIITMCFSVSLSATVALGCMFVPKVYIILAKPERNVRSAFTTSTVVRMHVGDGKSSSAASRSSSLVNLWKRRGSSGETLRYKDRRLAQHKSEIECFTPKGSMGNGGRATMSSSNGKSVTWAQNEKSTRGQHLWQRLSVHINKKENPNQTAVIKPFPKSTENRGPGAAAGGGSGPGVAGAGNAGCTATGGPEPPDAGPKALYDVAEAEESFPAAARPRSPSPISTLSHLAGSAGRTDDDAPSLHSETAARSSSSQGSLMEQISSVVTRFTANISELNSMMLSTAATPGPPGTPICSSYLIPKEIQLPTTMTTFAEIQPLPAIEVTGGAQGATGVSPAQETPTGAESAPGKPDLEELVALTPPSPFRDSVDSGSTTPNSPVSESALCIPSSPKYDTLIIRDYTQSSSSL

SMILES | IC50 [1] [nM] | Activity [2] [%] | also measured
C(#Cc1cncnc1)c1ccccc1 | 480 | 71 | Ki [3]: 126 nM
O=Cc1ccc(C#Cc2cncnc2)cc1 | – | – | EC50 [4]: 7900 nM
CCc1ccc(C#Cc2cncnc2)cc1 | – | – | EC50 [4]: 18800 nM
Clc1ccc(C#Cc2cncnc2)cc1 | – | – | EC50 [4]: 3900 nM
Cc1cc(C#Cc2cncnc2)ccc1F | 350 | 100 | –
Cc1cccc(C#Cc2cncnc2)c1 | 7 | 100 | –
O=C(Nc1ccc(Cl)cc1CN1C(=O)c2ccccc2C1=O)c1ccccc1O | – | – | Activity [5]: < 70%
N#Cc1cccc(C(=O)Nc2cc(-c3ccccc3)nn2-c2ccccc2)c1 | – | – | Activity [5]: < 70%
Cc1ccc(C#Cc2cncc(Br)c2)nc1 | – | 50 | –
Cc1ccc(C#Cc2cncnc2)cc1 | – | – | EC50 [4]: 3300 nM; Activity [5]: 99%
Fc1cccc(/C=N/N=C/c2cccc(F)c2)c1 | – | – | Activity [5]: < 70%
Cc1ccc(C)c(C#Cc2cncnc2)c1 | 11200 | 58 | –

Continued, in another order:

IC50 [1] [nM] | Activity [2] [%] | SMILES | also measured
– | 50 | COc1cccc(C#Cc2ccc(C)cn2)c1 | –
7800 | 100 | C(#Cc1cncnc1)c1ccc(-c2ccccc2)cc1 | –
6400 | 100 | Fc1cc(F)cc(C#Cc2cncnc2)c1 | –
34 | 100 | Clc1cccc(C#Cc2cncnc2)c1 | –
450 | 100 | FC(F)(F)c1cccc(C#Cc2cncnc2)c1 | –
– | 58 | O=C(Nc1cccc(F)c1)c1cccc(Cl)c1 | EC50 [1]: 297 nM
